The values that follow come from the array DNA melting data of Ke et al. (doi:10.1101/2024.01.08.574731).

Data set [1] can be described thus: melting temperature; fluorescence melt of hairpins on a sequencing array, two-state fit, raised by 9.35 °C to match UV melts. The following applies: sodium 0.088 M. In short, it runs like this:
(§1)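 To match UV melts, fitted temperatures were raised by 9.35 °C. These fits were bootstrapped two-state models that gave melting temperature and folding enthalpy, combined by inverse variance over four replicates. The input was normalised Cy3 fluorescence of library hairpins with annealed Cy3 and quencher oligos on a sequenced MiSeq flow cell, imaged in 50 mM Na-HEPES pH 8.0, 25 mM NaCl in 2.5 °C steps up to 60 °C.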

Data set [2] can be described thus: folding enthalpy; higher = less favourable; fluorescence melt of hairpins on a sequencing array, two-state fit. To be noted: sodium 0.088 M. In short, it runs like this:
as §1

For GTACAAGCGAAAGCTTAC (((..(((....)))))), in data set [1], the Tm is 28.4 °C. The folding enthalpy in data set [2] was -11.2 kcal/mol.

As to GGTACGGGAAACCGTGTC (..((((....))))..), in data set [1], the Tm turned out to be 35.3 °C. In data set [2], the folding enthalpy is -14.1 kcal/mol.

For the sequence GATTACGAAAGTATGATC ((((((....)))..))), in data set [1], the Tm amounted to 14.5 °C. The folding enthalpy in data set [2] is -6.67 kcal/mol.

GCCCGGCGAAAGCCTTGC ((..(((....)))..)): in data set [1], the Tm was 35.7 °C. The folding enthalpy in data set [2] is -8.46 kcal/mol.

On to GATCCAGCTCTGGATC ((((((....)))))), for which the Tm in data set [1] turned out to be 54 °C. The folding enthalpy in data set [2] was -41.1 kcal/mol.

GGGAGTGGAAACACTCTC (.(((((....))))).): the Tm in data set [1] is 51.7 °C. For the same sequence, the folding enthalpy in data set [2] is -25.1 kcal/mol.

Consider GCGAAGTCTCGC ((((....)))), for which, in data set [1], the Tm amounted to 47.7 °C. For the same sequence, in data set [2], the folding enthalpy was -14.2 kcal/mol.

With GATCTTCAAGAAGATC ((((((....)))))), the Tm in data set [1] turned out to be 46 °C. The folding enthalpy in data set [2] is -33.5 kcal/mol.

With GTTCTCGAAAGAGAGAAC ((((((....)))..))), in data set [1], the Tm was found to be 46.4 °C. The folding enthalpy in data set [2] was -25.1 kcal/mol.

GGTGACGGAAACGCCACC ((((.((....)).)))): the Tm in data set [1] turned out to be 54.3 °C. Further, the folding enthalpy in data set [2] is -48 kcal/mol.

GATCGCAAATGCGATC ((((((....)))))): in data set [1], the Tm was 68 °C. Further, in data set [2], the folding enthalpy is -40.5 kcal/mol.

As for GAAAACGGAAACGTTCTC ((.((((....)))).)), the Tm in data set [1] worked out at 30.4 °C. For the same sequence, the folding enthalpy in data set [2] was -12.7 kcal/mol.

On to GACCACGGAAACATGGTC (((((.(....).))))), for which the Tm in data set [1] is 43.4 °C. Besides, in data set [2], the folding enthalpy is -35.5 kcal/mol.

On to GGTATTGAAAAATACC ((((((....)))))), for which, in data set [1], the Tm came out at 49 °C. The folding enthalpy in data set [2] was -38.8 kcal/mol.

As for GTCGGCGAAAGCCTCGAC ((((((....)))..))), the Tm in data set [1] stood at 42.4 °C. Further, the folding enthalpy in data set [2] was -14.7 kcal/mol.

GGATTTGGAAACAGATCC ((((.((....)).)))): the Tm in data set [1] was found to be 41.5 °C. In data set [2], the folding enthalpy was -30.7 kcal/mol.

With CGAGGCCGGAAACGGTCG (((..(((....)))))), the Tm in data set [1] is 48.5 °C. Besides, the folding enthalpy in data set [2] is -19.7 kcal/mol.

Take GCATAGCGAAAGCTCGGC ((..(((....)))..)): in data set [1], the Tm was 36.5 °C. Moreover, in data set [2], the folding enthalpy is -16.2 kcal/mol.

Turning to GCTGCGGGAAACCGTAGC (((.(((....))).))), the Tm in data set [1] came out at 58.5 °C. Besides, in data set [2], the folding enthalpy was -49.1 kcal/mol.

For GCTCTCCGAAAGGAAAGC (((.(((....))).))), the Tm in data set [1] was found to be 46.5 °C. Also, the folding enthalpy in data set [2] was -28.4 kcal/mol.

In the case of CGCGGACCGTCCGCG ((((((...)))))), the Tm in data set [1] turned out to be 68.9 °C. The folding enthalpy in data set [2] is -29 kcal/mol.

GCAATCGAAAGATAATGC ((((((....)))..))): the Tm in data set [1] came to 27.8 °C. The folding enthalpy in data set [2] was -16.3 kcal/mol.

For GGATCCGAAAGGAGGTCC ((((((....)))..))), the Tm in data set [1] was 32.9 °C. Moreover, the folding enthalpy in data set [2] is -14.9 kcal/mol.

In the case of GCATGAGAAATCATGC ((((((....)))))), the Tm in data set [1] is 56.4 °C. In data set [2], the folding enthalpy is -38.7 kcal/mol.

As to GTCGGAACGAAAGTTGAC (((..(((....)))))), the Tm in data set [1] was found to be 32.7 °C. Besides, the folding enthalpy in data set [2] was -10.8 kcal/mol.

Turning to GAAAGCGAAAGCTGTTC ((((((....))).))), the Tm in data set [1] was determined as 34.1 °C. Moreover, the folding enthalpy in data set [2] was -10.8 kcal/mol.

Regarding GTGGTCGGAAACGGCTAC ((.(.((....)).).)), the Tm in data set [1] amounted to 44.5 °C. The folding enthalpy in data set [2] was -25.8 kcal/mol.

Take GCGATCGCTCGC ((((....)))): in data set [1], the Tm stood at 49.6 °C. The folding enthalpy in data set [2] is -24.2 kcal/mol.

As for GCAAATGGAAACATTCGC ((.((((....)))).)), the Tm in data set [1] worked out at 38.4 °C. In addition, the folding enthalpy in data set [2] is -28.5 kcal/mol.

As for GTACCGGAAACGGTAC ((((((....)))))), in data set [1], the Tm is 64.7 °C. Further, the folding enthalpy in data set [2] was -36.6 kcal/mol.

For the sequence GTACTGCGAAAGCAATAC (((.(((....))).))), the Tm in data set [1] was 37.4 °C. Besides, in data set [2], the folding enthalpy was -21.6 kcal/mol.

For GGTCTGCGAAAGCATACC (((.(((....))).))), in data set [1], the Tm came to 49.4 °C. Moreover, the folding enthalpy in data set [2] is -22.1 kcal/mol.

For the sequence GTGCAGGGAAACTTGCAC (((((.(....).))))), the Tm in data set [1] was 52.5 °C. In addition, the folding enthalpy in data set [2] is -40.7 kcal/mol.

As to GGAGACGGAAACGTCCCC ((.((((....)))).)), in data set [1], the Tm is 49.2 °C. The folding enthalpy in data set [2] was -20.1 kcal/mol.

For the sequence GCGGTGCGAAAGCAGTGC ((..(((....)))..)), in data set [1], the Tm is 63.6 °C. For the same sequence, the folding enthalpy in data set [2] is -23.5 kcal/mol.

In the case of GATCCCAGCAGGGATC ((((((....)))))), the Tm in data set [1] worked out at 66.3 °C. Besides, the folding enthalpy in data set [2] was -34.6 kcal/mol.

As to GGAACTCGAAAGAGCTCC (((.(((....))).))), the Tm in data set [1] was 48.2 °C. Also, the folding enthalpy in data set [2] is -33.9 kcal/mol.
